{"source": "ChEMBL document CHEMBL1938242", "about": "“In vivo evaluation of oral anti-tumoral effect of 3,4-dihydroquinazoline derivative on solid tumor” (Bioorg Med Chem Lett, 2012)", "key": {"[1]": {"biological_target": "Voltage-dependent N-type calcium channel subunit alpha-1B (Homo sapiens, UniProt Q00975)", "sequence (Q00975 whole entry)": "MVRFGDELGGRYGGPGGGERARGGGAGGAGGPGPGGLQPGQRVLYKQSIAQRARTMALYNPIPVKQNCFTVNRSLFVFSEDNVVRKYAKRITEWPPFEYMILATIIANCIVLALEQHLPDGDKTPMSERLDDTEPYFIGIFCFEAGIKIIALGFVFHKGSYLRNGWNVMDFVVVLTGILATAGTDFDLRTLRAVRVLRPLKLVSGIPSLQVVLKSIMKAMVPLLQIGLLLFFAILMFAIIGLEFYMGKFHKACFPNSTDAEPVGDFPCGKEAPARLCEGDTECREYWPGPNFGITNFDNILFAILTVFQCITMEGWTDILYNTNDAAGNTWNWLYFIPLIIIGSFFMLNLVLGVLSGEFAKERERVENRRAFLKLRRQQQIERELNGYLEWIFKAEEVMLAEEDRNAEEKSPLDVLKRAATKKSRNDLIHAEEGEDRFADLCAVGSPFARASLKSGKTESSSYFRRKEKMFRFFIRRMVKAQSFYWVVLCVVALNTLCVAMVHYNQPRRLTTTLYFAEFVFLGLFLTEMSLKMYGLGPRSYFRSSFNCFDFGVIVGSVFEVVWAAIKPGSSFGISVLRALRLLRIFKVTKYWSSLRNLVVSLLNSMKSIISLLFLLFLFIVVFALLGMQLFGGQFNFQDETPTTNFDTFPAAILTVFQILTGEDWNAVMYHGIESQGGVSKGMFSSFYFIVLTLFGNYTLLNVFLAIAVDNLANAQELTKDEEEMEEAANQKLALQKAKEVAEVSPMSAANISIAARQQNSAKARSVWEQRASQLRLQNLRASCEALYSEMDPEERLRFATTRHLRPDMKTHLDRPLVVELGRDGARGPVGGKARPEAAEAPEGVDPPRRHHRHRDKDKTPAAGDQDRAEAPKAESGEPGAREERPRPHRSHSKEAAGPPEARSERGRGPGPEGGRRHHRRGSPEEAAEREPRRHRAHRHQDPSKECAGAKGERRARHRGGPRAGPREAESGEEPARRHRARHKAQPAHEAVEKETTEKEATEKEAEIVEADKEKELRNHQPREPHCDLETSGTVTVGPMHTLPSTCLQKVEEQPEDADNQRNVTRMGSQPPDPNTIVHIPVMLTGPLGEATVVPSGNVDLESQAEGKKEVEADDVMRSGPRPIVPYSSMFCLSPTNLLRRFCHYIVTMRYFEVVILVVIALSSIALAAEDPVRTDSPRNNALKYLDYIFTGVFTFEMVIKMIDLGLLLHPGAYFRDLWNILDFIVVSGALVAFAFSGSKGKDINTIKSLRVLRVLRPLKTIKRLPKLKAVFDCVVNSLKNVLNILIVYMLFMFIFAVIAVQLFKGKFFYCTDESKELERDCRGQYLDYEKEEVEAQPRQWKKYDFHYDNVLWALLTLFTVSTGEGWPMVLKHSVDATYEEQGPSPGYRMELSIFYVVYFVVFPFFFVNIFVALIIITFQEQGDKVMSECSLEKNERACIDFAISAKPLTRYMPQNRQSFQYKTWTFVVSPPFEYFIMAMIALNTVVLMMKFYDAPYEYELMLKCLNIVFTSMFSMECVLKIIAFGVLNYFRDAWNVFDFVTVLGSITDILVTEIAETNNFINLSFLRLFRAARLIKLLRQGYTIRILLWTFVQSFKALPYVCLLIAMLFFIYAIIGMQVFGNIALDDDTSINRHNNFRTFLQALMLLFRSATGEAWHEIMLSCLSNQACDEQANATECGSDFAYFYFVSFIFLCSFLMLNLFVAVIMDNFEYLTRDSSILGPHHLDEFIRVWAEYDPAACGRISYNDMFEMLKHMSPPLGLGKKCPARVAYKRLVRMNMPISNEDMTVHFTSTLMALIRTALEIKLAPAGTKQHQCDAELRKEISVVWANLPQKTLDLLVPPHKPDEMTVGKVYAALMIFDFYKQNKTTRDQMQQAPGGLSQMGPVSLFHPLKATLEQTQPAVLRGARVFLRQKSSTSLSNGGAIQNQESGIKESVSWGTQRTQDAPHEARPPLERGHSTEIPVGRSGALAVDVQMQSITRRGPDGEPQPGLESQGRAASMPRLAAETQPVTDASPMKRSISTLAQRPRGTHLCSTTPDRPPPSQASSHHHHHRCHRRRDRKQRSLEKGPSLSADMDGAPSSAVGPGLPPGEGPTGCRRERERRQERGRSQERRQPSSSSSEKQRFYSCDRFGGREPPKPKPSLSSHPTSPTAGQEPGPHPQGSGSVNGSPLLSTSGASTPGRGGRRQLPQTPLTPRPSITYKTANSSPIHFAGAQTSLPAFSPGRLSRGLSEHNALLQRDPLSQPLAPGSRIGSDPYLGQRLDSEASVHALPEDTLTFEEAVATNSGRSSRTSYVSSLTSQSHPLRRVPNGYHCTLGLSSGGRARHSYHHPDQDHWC", "assay": "Inhibition of N-type calcium channel alpha 1 B"}, "[2]": {"system": "A549", "assay": "Antitumor activity against human A549 cells xenografted in po dosed athymic nu/nu BALB/c mouse assessed as decrease in tumor volume administered 5 times weekly for consecutive 39 days", "format": "functional, organism-based", "method_in_brief": "(§1)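 A549 cells (5 × 10⁶) injected s.c. into the left flank of BALB/c nu/nu mice, n = 5 per group. At day 8 (nodules ca. 3 mm³), oral dosing at 1 or 5 mg/kg in ethanol:Cremophor EL:water 1:1:18, five times weekly for 39 days. Caliper measurement weekly; volume from length, width and height. Mean ± SE; Dunnett's test versus vehicle.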"}, "[3]": {"system": "A549", "assay": "Antitumor activity against human A549 cells xenografted in athymic nu/nu BALB/c mouse assessed as decrease in tumor volume at 1 mg/kg, po administered 5 times weekly for consecutive 39 days (reference value: 224.40 +/- 60.34 mm3)", "format": "functional", "method_in_brief": "as §1"}, "[4]": {"system": "A549", "assay": "Antitumor activity against human A549 cells xenografted in athymic nu/nu BALB/c mouse assessed as decrease in tumor volume at 5 mg/kg, po administered 5 times weekly for consecutive 39 days (reference value: 224.40 +/- 60.34 mm3)", "format": "functional", "method_in_brief": "as §1"}, "[5]": {"system": "A549", "assay": "Antitumor activity against human A549 cells xenografted in athymic nu/nu BALB/c mouse assessed as decrease in tumor volume at 5 mg/kg, po administered 5 times weekly for consecutive 39 days relative to paclitaxel", "format": "functional", "method_in_brief": "as §1"}, "[6]": {"system": "A549", "assay": "Antitumor activity against human A549 cells xenografted in athymic nu/nu BALB/c mouse assessed as decrease in tumor weight at 1 mg/kg, po administered 5 times weekly for consecutive 39 days (reference value: 0.358 +/- 0.052 g)", "format": "functional"}, "[7]": {"system": "A549", "assay": "Antitumor activity against human A549 cells xenografted in athymic nu/nu BALB/c mouse assessed as decrease in tumor weight at 5 mg/kg, po administered 5 times weekly for consecutive 39 days (reference value: 0.358 +/- 0.052 g)", "format": "functional"}, "[8]": {"system": "A549", "assay": "Antitumor activity against human A549 cells xenografted in athymic nu/nu BALB/c mouse assessed as tumor growth inhibition at 1 mg/kg, po administered 5 times weekly for consecutive 39 days", "format": "functional", "settings": "A549, 936 h, read-out: GI"}, "[9]": {"system": "A549", "assay": "Antitumor activity against human A549 cells xenografted in athymic nu/nu BALB/c mouse assessed as tumor growth inhibition at 5 mg/kg, po administered 5 times weekly for consecutive 39 days", "format": "functional", "settings": "A549, 936 h, read-out: GI"}, "[10]": {"system": "Mus musculus", "assay": "Toxicity in athymic nu/nu BALB/c mouse bearing human A549 cells assessed as change in total body weight at 1 to 5 mg/kg, po administered 5 times weekly for consecutive 39 days", "format": "organism-based", "parameters": "dose 1-5 mg/kg, route oral", "settings": "in vivo, 936 h", "method_in_brief": "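A549 cells (5 × 10⁶ cells/mL) were injected s.c. into the left flank of BALB/c nu/nu nude mice. After 8 days, once nodules were visible (ca. 3 mm³), mice got oral doses in ethanol:Cremophor EL:distilled water (1:1:18) five times per week for 39 days, with vehicle-only controls (n = 5/group). Total body weights were followed over the period (mean ± SE; Dunnett's test versus control).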"}, "[11]": {"system": "Mus musculus", "assay": "Antinociceptive activity in po dosed mouse assessed as inhibition of acetic acid-induced writhing measured every 5 mins for 20 mins pretreated 1 hr before acetic acid challenge", "format": "functional, organism-based", "method_in_brief": "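Mice (n = 7 per group) given 10 or 50 mg/kg orally; 1 h later injected ip with 0.7% (v/v) acetic acid, 10 mL/kg. After a 5-min delay, writhes counted for 20 min. Comparison with vehicle controls by Dunnett's test; mean ± S.D.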"}, "[12]": {"system": "Mus musculus", "assay": "Antinociceptive activity in po dosed mouse assessed as time of latency at 10 or 50 mg/kg, po administered 1 hr before hot plate test", "format": "functional, organism-based", "parameters": "dose 50 mg/kg", "method_in_brief": "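Mice (n = 10 per group) given 10 or 50 mg/kg orally; 1 h later placed on a hot plate at 55 ± 0.5 °C. Latency recorded at 0 and 30 min. Comparison with vehicle control by Dunnett's test; mean ± S.D.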"}, "[13]": {"system": "Mus musculus", "assay": "Toxicity in athymic nu/nu BALB/c mouse bearing human A549 cells assessed as decrease in body weight at 5 mg/kg, po administered 5 times weekly for consecutive 39 days measured on day 19 to 22 post dosing", "settings": "in vivo, 936 h"}, "[14]": {"system": "Mus musculus", "assay": "Antinociceptive activity in po dosed mouse assessed as time of latency at 100 mg/kg, po administered 1 hr before hot plate test", "format": "functional, organism-based", "parameters": "dose 100 mg/kg"}, "[15]": {"system": "A549", "assay": "Antitumor activity against human A549 cells xenografted in athymic nu/nu BALB/c mouse assessed as decrease in tumor volume at 10 mg/kg, ip administered twice per week for consecutive 39 days (reference value: 224.40 +/- 60.34 mm3)", "format": "functional", "settings": "route intraperitoneal"}, "[16]": {"system": "A549", "assay": "Antitumor activity against human A549 cells xenografted in athymic nu/nu BALB/c mouse assessed as decrease in tumor weight at 10 mg/kg, ip administered twice per week for consecutive 39 days (reference value: 0.358 +/- 0.052 g)", "format": "functional", "settings": "route intraperitoneal", "method_in_brief": "(§2)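 A549 s.c. flank xenografts (5 × 10⁶ cells) in BALB/c nu/nu mice, n = 5. From day 8, given 10 mg/kg ip in ethanol:Cremophor EL:water 1:1:18, twice weekly for 39 days. Excised tumors weighed at the end. Inhibition % = 100 × (C − T)/C using mean tumor weights versus vehicle. Mean ± SE.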"}, "[17]": {"system": "A549", "assay": "Antitumor activity against human A549 cells xenografted in athymic nu/nu BALB/c mouse assessed as tumor growth inhibition at 10 mg/kg, ip administered twice per week for consecutive 39 days", "format": "functional", "settings": "936 h, route intraperitoneal, read-out: GI", "method_in_brief": "as §2"}, "[18]": {"system": "Mus musculus", "assay": "Toxicity in athymic nu/nu BALB/c mouse bearing human A549 cells assessed as change in total body weight at 10 mg/kg, ip administered twice per week for consecutive 39 days", "format": "organism-based", "parameters": "dose 10 mg/kg, route intraperitoneal", "settings": "in vivo, 936 h", "method_in_brief": "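Mice bearing A549 s.c. flank xenografts, n = 5 per group, given 10 mg/kg ip in ethanol:Cremophor EL:water 1:1:18, twice weekly over 39 days starting day 8. Total body weights tracked through the study and compared with vehicle control. Mean ± SE.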"}}, "note": "Activity calls are given as the source filed them. No cut-off for these calls is given here."}
{"compound": "CN(C)CCCCCN(C)C1=Nc2ccccc2C(CC(=O)NCc2ccccc2)N1c1ccc(-c2ccccc2)cc1.Cl.Cl", "note": "(stereo not drawn)", "values": [{"measurement": "IC50", "setting": "[1]", "result": 4.9, "unit": "µM"}, {"measurement": "Activity", "setting": "[2]", "result": "Dose-dependent effect"}, {"measurement": "Activity", "setting": "[3]", "result": 27.05, "unit": "mm3"}, {"measurement": "Activity", "setting": "[4]", "result": 7.9, "unit": "mm3"}, {"measurement": "fold change (FC)", "setting": "[5]", "result": 3}, {"measurement": "Activity", "setting": "[6]", "result": 0.142, "unit": "g"}, {"measurement": "Activity", "setting": "[7]", "result": 0.12, "unit": "g"}, {"measurement": "inhibition in vivo at 1 mg/kg", "setting": "[8]", "result": 60, "unit": "%"}, {"measurement": "inhibition in vivo at 5 mg/kg", "setting": "[9]", "result": 67, "unit": "%"}, {"measurement": "Activity", "setting": "[10]", "result": "Non-toxic"}, {"measurement": "Activity", "setting": "[11]", "result": "Dose-dependent effect"}, {"measurement": "Activity", "setting": "[12]", "result": "inactive"}, {"measurement": "Activity", "setting": "[13]", "result": "Toxic"}]}
{"compound": "CC(C)Cc1ccc(C(C)C(=O)O)cc1", "note": "(stereo not drawn)", "values": [{"measurement": "Activity", "setting": "[14]", "result": "Active"}]}
{"compound": "CC(=O)O[C@H]1C(=O)[C@@]2(C)[C@H]([C@H](OC(=O)c3ccccc3)[C@]3(O)C[C@H](OC(=O)[C@H](O)[C@@H](NC(=O)c4ccccc4)c4ccccc4)C(C)=C1C3(C)C)[C@]1(OC(C)=O)CO[C@@H]1C[C@@H]2O", "note": "[PACLITAXEL]", "values": [{"measurement": "Activity", "setting": "[15]", "result": 22.9, "unit": "mm3"}, {"measurement": "Activity", "setting": "[16]", "result": 0.17, "unit": "g"}, {"measurement": "inhibition in vivo at 10 mg/kg", "setting": "[17]", "result": 53, "unit": "%"}, {"measurement": "Activity", "setting": "[18]", "result": "Non-toxic"}]}
